Published values gathered from unrelated publications.
CA9: Carbonic anhydrase 9 (CA9, Homo sapiens, UniProt Q16790)
Melanocortin receptor 5: Melanocortin receptor 5 (Mus musculus, UniProt P41149)
gyrB: DNA gyrase subunit B (gyrB, Escherichia coli, UniProt P0AES6)
Adora1: Adenosine receptor A1 (Adora1, Rattus norvegicus, UniProt P25099)
PKN1: Serine/threonine-protein kinase N1 (PKN1, Homo sapiens, UniProt Q16512)

| SMILES | target | test | conditions | measurement | value |
| --- | --- | --- | --- | --- | --- |
| CC(=O)Nc1cccc2c1CC(C)N2Cc1ccoc1C(=O)Nc1ccc(S(N)(=O)=O)cc1 (centres unmarked) | CA9 | enzyme activity, inhibitor | – | IC50 | 37.2 nM |
| N=C(N)NCCC[C@H](NC(=O)[C@@H](N)CC(=O)O)C(=O)N[C@@H](Cc1ccccc1)C(=O)O | Melanocortin receptor 5 | reporter gene, agonist | – | EC50 | > 100000 nM |
| Cc1cc2nc3c(=O)[nH]c(=O)nc-3n(C[C@H](O)[C@H](O)[C@H](O)COP(=O)(O)OP(=O)(O)OC[C@H]3O[C@@H](n4cnc5c(N)ncnc54)[C@H](O)[C@@H]3O)c2cc1C | RNA-binding protein 14 (Homo sapiens, UniProt Q96PK6) | binding | lysate | Kd | 32 nM |
| CNc1cccc2cc(C(=O)Nc3cccc(C(=O)O)c3)c(=O)[nH]c12 | gyrB | binding, ITC | – | Kd | 23 nM |
| CO[C@@]1(NC(=O)C2SC(=C(C(N)=O)C(=O)O)S2)C(=O)N2C(C(=O)O)=C(CSc3nnnn3C)CS[C@@H]21 (some centres unmarked) | Phosphatidylethanolamine-binding protein 1 (Homo sapiens, UniProt P30086) | binding | – | Kd | 35800 nM |
| CCCCn1c(=O)c2[nH]c(C34CC5CC(CC3C5)C4)nc2n(CCCO)c1=O | Adora1 | ligand displacement, radioligand | cell membranes | Ki | 0.368 nM |
| Cc1cc(Nc2nc(N[C@@H](C)c3ccc(F)cc3)c(C#N)cc2F)n[nH]1 | PKN1 | enzyme activity, inhibitor | – | IC50 | 213 nM |
| COc1ccc(-c2nsc(NC(=O)[C@@H]3C[C@H]3C)c2C)cc1 | Metabotropic glutamate receptor 1 (GRM1, Homo sapiens, UniProt Q13255) | calcium signal, agonist | – | EC50 | > 25000 nM |
| CNC(=O)c1cccc2oc(C(=O)NC3CCCN(CC(=O)Nc4ccc(S(N)(=O)=O)cc4)C3)cc12 (centres unmarked) | CA9 | enzyme activity, inhibitor | – | IC50 | 70.8 nM |
| N=C(N)NCCC[C@H](NC(=O)[C@H](CC(=O)O)NC(=O)[C@H](Cc1c[nH]c2ccccc12)NC(=O)[C@H](CCCNC(=N)N)NC(=O)[C@@H](N)Cc1ccccc1)C(=O)N[C@@H](Cc1ccccc1)C(=O)O | Melanocortin receptor 5 | reporter gene, agonist | – | EC50 | 6730 nM |
| CN1CCCn2c1nc1c2c(=O)n(C)c(=O)n1C | Adora1 | ligand displacement, radioligand | cell membranes | Ki | > 25000 nM |
| N=C(N)NCCC[C@H](NC(=O)[C@H](CC(=O)O)NC(=O)[C@H](Cc1c[nH]c2ccccc12)NC(=O)[C@H](CCCNC(=N)N)NC(=O)[C@@H](N)Cc1ccccc1)C(=O)N[C@@H](Cc1ccccc1)C(=O)NCC(=O)O | Melanocortin receptor 5 | reporter gene, agonist | – | EC50 | 13500 nM |
| CNc1cccc2cc(C(=O)NCCc3cccc(C(=O)O)c3)c(=O)[nH]c12 | gyrB | binding, ITC | – | Kd | 23 nM |
| NS(=O)(=O)c1ccc(C(=O)N2CCCC(CNc3ccc(Cl)cc3)C2)cc1Cl (centres unmarked) | CA9 | enzyme activity, inhibitor | – | IC50 | 206 nM |
| N=C(N)NCCC[C@H](NC(=O)[C@H](CC(=O)O)NC(=O)[C@@H](N)Cc1c[nH]c2ccccc12)C(=O)N[C@@H](Cc1ccccc1)C(=O)NCC(=O)O | Melanocortin receptor 5 | reporter gene, agonist | – | EC50 | > 100000 nM |
| NS(=O)(=O)c1ccc(NC(=O)C(Cc2c[nH]c3ccccc23)NC(=O)c2cccs2)cc1 (centres unmarked) | CA9 | enzyme activity, inhibitor | – | IC50 | 37.2 nM |
| CC(C)N1CCCn2c1nc1c2c(=O)n(C)c(=O)n1C | Adora1 | ligand displacement, radioligand | cell membranes | Ki | > 25000 nM |
| O=C(Nc1ccc(N2C(=O)c3ccccc3C2=O)c(Cl)c1)c1ncccc1Cl | Metabotropic glutamate receptor 4 (GRM4, Homo sapiens, UniProt Q14833) | calcium signal, agonist | – | EC50 | > 10000 nM |

| SMILES | target | test | conditions | measurement | value |
| --- | --- | --- | --- | --- | --- |
| NS(=O)(=O)c1cc(CNC(=O)N(Cc2ccc(O)cc2)CC2CC2)ccc1F | CA9 | enzyme activity, inhibitor | – | IC50 | 1200 nM |
| N=C(N)NCCC[C@H](NC(=O)[C@H](CC(=O)O)NC(=O)[C@H](Cc1c[nH]c2ccccc12)NC(=O)[C@H](CCCNC(=N)N)NC(=O)[C@H](Cc1ccccc1)NC(=O)[C@H](Cc1c[nH]cn1)NC(=O)CN)C(=O)N[C@@H](Cc1ccccc1)C(=O)NCC(=O)O | Melanocortin receptor 5 | reporter gene, agonist | – | EC50 | 290 nM |
| CCCN1CCCn2c1nc1c2c(=O)n(C)c(=O)n1C | Adora1 | ligand displacement, radioligand | cell membranes | Ki | 3870 nM |
| Cc1ccc(S(N)(=O)=O)c(C(=O)Nc2ccc(NC(=O)NCC3CCCO3)cc2)c1 (centres unmarked) | CA9 | enzyme activity, inhibitor | – | IC50 | 7880 nM |
| CSCC[C@H](NC(=O)[C@@H](NC(=O)[C@@H](N)Cc1ccc(O)cc1)C(C)C)C(=O)NCC(=O)N[C@@H](Cc1c[nH]cn1)C(=O)N[C@@H](Cc1ccccc1)C(=O)N[C@@H](CCCNC(=N)N)C(=O)N[C@@H](Cc1c[nH]c2ccccc12)C(=O)O | Melanocortin receptor 5 | reporter gene, agonist | – | EC50 | 710 nM |
| CCCCN1CCCn2c1nc1c2c(=O)n(CCC)c(=O)n1CCC | Adora1 | ligand displacement, radioligand | cell membranes | Ki | 280 nM |
| Cc1nn(-c2ccccc2)c(C)c1C1COCCN1C(=O)c1ccc(Cl)c(S(N)(=O)=O)c1 (centres unmarked) | CA9 | enzyme activity, inhibitor | – | IC50 | 155 nM |
| CNc1cccc2cc(C(=O)NCc3ccc(C(=O)O)cc3)c(=O)[nH]c12 | gyrB | binding, ITC | – | Kd | 9.3 nM |
| Cc1cnc(-c2ccc(-c3ccc(NC(=O)Nc4c(F)cc(F)cc4F)cc3F)c3c2C(=O)NC3)[nH]1 | Serine/threonine-protein kinase 26 (STK26, Homo sapiens, UniProt Q9P289) | binding, competition with immobilised ligand | – | Kd | 8.2 nM |
| Cc1cc(C(=O)Nc2ccccc2C(=O)NCc2cn(C)nn2)c(C)n1Cc1ccc(S(N)(=O)=O)cc1 | CA9 | enzyme activity, inhibitor | – | IC50 | 38.9 nM |
| CSCC[C@H](NC(=O)[C@@H](NC(=O)[C@@H](N)Cc1ccc(O)cc1)C(C)C)C(=O)NCC(=O)N[C@@H](Cc1c[nH]cn1)C(=O)N[C@@H](Cc1ccccc1)C(=O)N[C@@H](CCCNC(=N)N)C(=O)N[C@@H](Cc1c[nH]c2ccccc12)C(=O)N[C@@H](CC(=O)O)C(=O)O | Melanocortin receptor 5 | reporter gene, agonist | – | EC50 | 73 nM |
| CNc1cccc2cc(C(=O)Nc3cccc(CC(=O)O)c3)c(=O)[nH]c12 | gyrB | binding, ITC | – | Kd | 37 nM |
| CC(C)NC[C@@H](C(=O)N1CCN(c2ncnc3c2[C@H](C)C[C@H]3O)CC1)c1ccc(Cl)cc1 | PKN1 | enzyme activity, inhibitor | – | IC50 | 30 nM |
| CN(Cc1ccc(C(=O)O)cc1NC(=O)c1cc2ccccc2[nH]c1=O)C1CCCCC1 | gyrB | binding, ITC | – | Kd | 3900 nM |
| CCS(=O)(=O)Nc1ccc(Nc2c3ccccc3nc3cc(NC(=O)CCCC[C@@H]4SC[C@@H]5NC(=O)N[C@@H]54)ccc23)c(OC)c1 | Lymphocyte antigen 6K (Homo sapiens, UniProt Q17RY6) | binding, SPR | – | Kd | 4700 nM |
| CCCC[C@H](NC(=O)[C@@H](NC(=O)[C@@H](N)Cc1ccc(O)cc1)C(C)C)C(=O)NCC(=O)N[C@@H](Cc1c[nH]cn1)C(=O)N[C@@H](Cc1ccccc1)C(=O)N[C@@H](CCCNC(=N)N)C(=O)N[C@H](Cc1c[nH]c2ccccc12)C(=O)N[C@@H](CC(=O)O)C(=O)N[C@@H](CCCNC(=N)N)C(=O)N[C@@H](Cc1ccccc1)C(=O)NCC(=O)O | Melanocortin receptor 5 | reporter gene, agonist | – | EC50 | 10 nM |
| O=C(O)c1cccc(CCNC(=O)c2cc3ccccc3[nH]c2=O)c1 | gyrB | binding, ITC | – | Kd | 1400 nM |
